Laboratory results as given in ChEMBL document CHEMBL1122798, “Trypanocidal 1,3-arylene diketone bis(guanylhydrazone)s. Structure-activity relationships among substituted and heterocyclic analogues” (1984).

Experiments:
Assay type in all cases: functional
[1] = tested on: Mus musculus; assay: Compound was tested for Trypanocidal Activity in mice at 25 mg/kg; 10/10
[2] = tested on: Mus musculus; assay: Compound was tested for Trypanocidal Activity in mice at 2.5 mg/kg; 21/35
[3] = organism: Mus musculus; assay: Effective dose against Trypanosoma brucei infection in mice
How it was run: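 Female Swiss-Webster mice (20–25 g) were infected ip with 5×10^4 T. brucei EATRO 110 organisms in fresh mouse blood diluted with minimum essential medium. Groups of 5 or 10 received a single ip dose in normal saline (solution or milled suspension, 20 μL/g) 6 h post-infection. Deaths within 72 h were scored as toxic. Survivors aparasitemic at 28 days (tail-blood wet films, phase contrast) counted as cures. ED50 was computed by Bliss/Litchfield–Wilcoxon, excluding toxic dosages.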

[4] = tested on: Mus musculus; assay: Compound was tested for Trypanocidal Activity in mice at 15 mg/kg; 10/10
[5] = tested on: Mus musculus; assay: Compound was tested for Trypanocidal Activity in mice at 1.5 mg/kg; 2/25
[6] = tested on: Mus musculus; assay: Compound was tested for Trypanocidal Activity in mice at 60 mg/kg; 0/5
[7] = tested on: Mus musculus; assay: Compound was tested for Trypanocidal Activity in mice at 6 mg/kg; 26/30
[8] = tested on: Mus musculus; assay: Compound was tested for Trypanocidal Activity in mice at 1.0 mg/kg; 0/10
[9] = tested on: Mus musculus; assay: Compound was tested for Trypanocidal Activity in mice at 10 mg/kg; 19/20
[10] = tested on: Mus musculus; assay: Compound was tested for Trypanocidal Activity in mice at 4 mg/kg; 20/30
[11] = tested on: Mus musculus; assay: Compound was tested for Trypanocidal Activity in mice at 40 mg/kg; toxic deaths; 1/5
[12] = tested on: Mus musculus; assay: Compound was tested for Trypanocidal Activity in mice at 40 mg/kg; 0/5
[13] = tested on: Mus musculus; assay: Compound was tested ffor Trypanocidal Activity in mice at 500 mg/kg; 0/5
[14] = tested on: Mus musculus; assay: Compound was tested for Trypanocidal Activity in mice at 15 mg/kg; 0/5
[15] = tested on: Mus musculus; assay: Compound was tested for Trypanocidal Activity in mice at 100 mg/kg; 0/5
[16] = tested on: Mus musculus; assay: Compound was tested for Trypanocidal Activity in mice at 4 mg/kg; 22/30
[17] = tested on: Mus musculus; assay: Compound was tested for Trypanocidal Activity in mice at 25 mg/kg; toxic deaths; 8/10
[18] = tested on: Mus musculus; assay: Compound was tested for Trypanocidal Activity in mice at 1.5 mg/kg; 3/30
[19] = tested on: Mus musculus; assay: Compound was tested for Trypanocidal Activity in mice at 2.5 mg/kg; 15/30
[20] = tested on: Mus musculus; assay: Compound was tested for Trypanocidal Activity in mice at 15 mg/kg; 9/10
[21] = tested on: Mus musculus; assay: Compound was tested for Trypanocidal Activity in mice at 6 mg/kg; 9/10
[22] = tested on: Mus musculus; assay: Compound was tested for Trypanocidal Activity in mice at 10 mg/kg; 10/10
[23] = tested on: Mus musculus; assay: Compound was tested for Trypanocidal Activity in mice at 15 mg/kg; 4/15
[24] = tested on: Mus musculus; assay: Compound was tested for Trypanocidal Activity in mice at 25 mg/kg; 10/15
[25] = tested on: Mus musculus; assay: Compound was tested for Trypanocidal Activity in mice at 40 mg/kg; 5/5
[26] = tested on: Mus musculus; assay: Compound was tested for Trypanocidal Activity in mice at 10 mg/kg; 0/5

**Q.** Which results are given for `C/C(=N\NC(=N)N)c1cc(N)cc(/C(C)=N/NC(=N)N)c1.Cl`?
**A.** Cures/total [1]: 10; Cures/total [2]: 21; ED50 [3]: 2.8 mg/kg; Mice cured (number) [4]: 10; Cures/total [5]: 2; Cures/total [6]: 0; Cures/total [7]: 26; Cures/total [8]: 0; Cures/total [9]: 19; Cures/total [10]: 20; Cures/total [11]: 1

**Q.** What does the source list for `C/C(=N\NC(=N)N)c1cc(/C(C)=N/NC(=N)N)c(O)cc1O.Cl`?
**A.** Cures/total [12]: 0; Cures/total [13]: 0; Cures/total [14]: 0; Cures/total [15]: 0

**Q.** For `CC(=O)Nc1cc(/C(C)=N/NC(=N)N)cc(/C(C)=N/NC(=N)N)c1.Cl`, which Cures/total [16] is on record?
**A.** 22

**Q.** What about the Cures/total [12] of the same compound?
**A.** 0

**Q.** What about the Cures/total [17] of the same compound?
**A.** 8

**Q.** What about the Cures/total [18] of the same compound?
**A.** 3

**Q.** What about the Cures/total [19] of the same compound?
**A.** 15

**Q.** What about the Cures/total [8] of the same compound?
**A.** 0

**Q.** And the Cures/total [20]?
**A.** 9

**Q.** What about the Cures/total [21] of the same compound?
**A.** 9

**Q.** What about the Cures/total [22] of the same compound?
**A.** 10

**Q.** How did the Cures/total [23] turn out when `C/C(=N\NC(=N)N)c1ccc([N+](=O)[O-])c(/C(C)=N/NC(=N)N)c1.Cl` was run?
**A.** 4

**Q.** And the ED50 [3]?
**A.** 20 mg/kg

**Q.** What about the Cures/total [24] of the same compound?
**A.** 10

**Q.** What about the Cures/total [25] of the same compound?
**A.** 5

**Q.** What about the Cures/total [26] of the same compound?
**A.** 0

**Q.** What about the Cures/total [6] of the same compound?
**A.** 0
